Among the data in ChEMBL document CHEMBL1143333, “Amide derivatives of ethacrynic acid: synthesis and evaluation as antagonists of Wnt/beta-catenin signaling and CLL cell survival” (Bioorg Med Chem Lett, 2009) are EC50 and IC50 values, retold here.

The nature of test [1]: Cytotoxicity against human CLL cells after 48 hrs by MTT method. In kind it is functional, cell-based. The procedure, abridged:
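Freshly isolated CLL cells plated at 2.5 × 10^5 per well and exposed to compounds for 48 h. MTT added at 1/10 volume of a 5 mg/mL stock, followed by overnight incubation at 37 °C before read-out of viability.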

Test [2] can be described thus: Inhibition of Wnt/beta-catenin signaling in human SW480 cells by fluorimetry.

Turning to `C=C(CC)C(=O)c1ccc(OCC(=O)Nc2cc(Cl)ccc2C(=O)O)c(Cl)c1Cl`, a half-maximal effect in test [1] (EC50) was put at 13.8 µM. In addition, in test [2], the IC50 (usually the concentration needed to halve the response being measured) came to 9.62 µM.
On the same counts, the results for `C=C(CC)C(=O)c1ccc(OCC(=O)Nc2ccc(C(=O)NC(CCC(=O)OCC)C(=O)OCC)cc2)c(Cl)c1Cl` (centres undefined) are 2.1 µM and 2.61 µM.
With `C=C(CC)C(=O)c1ccc(OCC(=O)Nc2ccc(CC(=O)O)cc2)c(Cl)c1Cl`, the response in test [1] was half-maximal at 3.2 µM (EC50). The IC50 in test [2] was more than 50 µM.
Regarding `C=C(CC)C(=O)c1ccc(OCC(=O)Nc2ccc(S(=O)(=O)O)cc2)c(Cl)c1Cl`, the EC50 (commonly the concentration needed to bring the measured effect to its halfway point) in test [1] was more than 25 µM. In test [2], this compound came in with an IC50 of more than 50 µM.
In the same order, the values of `C=C(CC)C(=O)c1ccc(OCC(=O)Nc2ccc(/C=C/C(=O)OCC)cc2)c(Cl)c1Cl` are 1.7 µM and 3.79 µM.
For the compound `C=C(CC)C(=O)c1ccc(OCC(=O)Nc2ccc(/C=C/C(=O)O)cc2)c(Cl)c1Cl`, the midpoint of the response in test [1], the EC50, lay at 3 µM. Further, half-maximal inhibition in test [2] (IC50) was put at 2.51 µM.
In turn, `C=C(CC)C(=O)c1ccc(OCC(=O)Nc2ccc3c(c2)C(=O)NC3=O)c(Cl)c1Cl` had an EC50 in test [1] of 2.5 µM. This compound gave an IC50 in test [2] of 4.88 µM.
As to `C=C(CC)C(=O)c1ccc(OCC(=O)NCCc2c[nH]c3ccccc23)c(Cl)c1Cl`, in test [1], the EC50 was 5.9 µM. In addition, the midpoint of inhibition in test [2], the IC50, lay at 10.7 µM.
The compound `C=C(CC)C(=O)c1ccc(OCC(=O)Nc2ccc(C(=O)O)cn2)c(Cl)c1Cl` had an EC50 in test [1] of 14.9 µM. Further, the IC50 in test [2] is more than 50 µM.
Consider `C=C(CC)C(=O)c1ccc(OCC(=O)NCO[N+](=O)[O-])c(Cl)c1Cl`, for which the EC50 in test [1] came to 4.1 µM. Also, in test [2], the IC50 is more than 50 µM.
In test [1], `C=C(CC)C(=O)c1ccc(OCC(=O)Nc2ccc3c(C)cc(=O)oc3c2)c(Cl)c1Cl` registered an EC50 of 2.8 µM. Also, the concentration for half-maximal inhibition (IC50) in test [2] turned out to be 2.63 µM.
`C=C(CC)C(=O)c1ccc(OCC(=O)Nc2ccc(O)cc2)c(Cl)c1Cl` displayed an EC50 in test [1] of 6.4 µM. Besides, the IC50 in test [2] is more than 50 µM.
In the same order, the values of `C=C(CC)C(=O)c1ccc(OCC(=O)Nc2ccc(C(N)=O)cc2)c(Cl)c1Cl` are 3.7 µM and 4.76 µM.
`C=C(CC)C(=O)c1ccc(OCC(=O)Nc2ccc(C(=O)O)cc2)c(Cl)c1Cl`: in test [1], the EC50 is 5 µM. The IC50 in test [2] amounted to 5.81 µM.
In turn, `C=C(CC)C(=O)c1ccc(OCC(=O)Nc2ccc(O)c(Cl)c2)c(Cl)c1Cl` showed an EC50 in test [1] of 5.5 µM. The compound further displayed an IC50 in test [2] of 3.8 µM.
As for `C=C(CC)C(=O)c1ccc(OCC(=O)NCC2CCC(C(=O)O)CC2)c(Cl)c1Cl` (centres undefined), it took 8 µM to reach a half-maximal effect in test [1] (EC50). Further, in test [2], the IC50 was more than 50 µM.
In test [1], `C=C(CC)C(=O)c1ccc(OCC(=O)Nc2cccc(C(=O)O)c2)c(Cl)c1Cl` had an EC50 of 20.6 µM. For the same compound, the midpoint of inhibition in test [2], the IC50, lay at 5.85 µM.
In test [1], `C=C(CC)C(=O)c1ccc(OCC(=O)Nc2ccc(C(=O)O)c(O)c2)c(Cl)c1Cl` gave an EC50 of more than 25 µM. The compound also yielded an IC50 in test [2] of more than 50 µM.
As for `C=C(CC)C(=O)c1ccc(OCC(=O)Nc2ccc(C(=O)OC)cc2)c(Cl)c1Cl`, in test [1], the EC50 turned out to be 4.1 µM. In test [2], this compound gave an IC50 of 11.4 µM.
Turning to `C=C(CC)C(=O)c1ccc(OCC(=O)Nc2ccc3c(c2)C(=O)c2ccccc2C3=O)c(Cl)c1Cl`, a half-maximal response in test [1] (EC50) required 2.1 µM. Besides, the midpoint of inhibition in test [2], the IC50, lay at 2.97 µM.
Turning to `C=C(CC)C(=O)c1ccc(OCC(=O)NCCCN2CCCC2=O)c(Cl)c1Cl`, the EC50 in test [1] was 13.8 µM. For the same compound, in test [2], the IC50 was more than 50 µM.
Compound `C=C(CC)C(=O)c1ccc(OCC(=O)NC(CS)C(=O)OCC)c(Cl)c1Cl` (centres undefined) came in with an EC50 in test [1] of 4.8 µM. This compound yielded an IC50 in test [2] of more than 50 µM.
Compound `C=C(CC)C(=O)c1ccc(OCC(=O)Nc2ccc(/C=C/C(=O)NO)cc2)c(Cl)c1Cl` registered an EC50 in test [1] of 2.6 µM. Moreover, in test [2], the midpoint of inhibition, the IC50, lay at 1.81 µM.
`C=C(CC)C(=O)c1ccc(OCC(=O)Nc2ccc(C#N)cc2)c(Cl)c1Cl` showed an EC50 in test [1] of 7.8 µM. In addition, the IC50 in test [2] turned out to be 6.84 µM.
The compound `C=C(CC)C(=O)c1ccc(OCC(=O)Nc2ccc(Cl)c(C(=O)O)c2)c(Cl)c1Cl` returned an EC50 in test [1] of 15.9 µM. The same compound came in with an IC50 in test [2] of more than 50 µM.
As to `C=C(CC)C(=O)c1ccc(OCC(=O)NCCO)c(Cl)c1Cl`, the EC50 in test [1] is more than 25 µM. Moreover, in test [2], the IC50 is more than 50 µM.
In test [1], `C=C(CC)C(=O)c1ccc(OCC(=O)Nc2ccc(C(C)=O)cc2)c(Cl)c1Cl` had a 50% effective concentration (EC50) of 3.9 µM. In test [2], this compound came in with an IC50 of 5.06 µM.
In test [1], `C=C(CC)C(=O)c1ccc(OCC(=O)Nc2nc(/C(=N\OC)C(=O)O)cs2)c(Cl)c1Cl` had an EC50 of more than 25 µM. Besides, in test [2], the IC50 is more than 50 µM.
Compound `C=C(CC)C(=O)c1ccc(OCC(=O)Nc2nc3ccccc3s2)c(Cl)c1Cl` returned an EC50 in test [1] of 1.5 µM. In test [2], this compound returned an IC50 of 4.86 µM.
For `C=C(CC)C(=O)c1ccc(OCC(=O)NCCN2CCOCC2)c(Cl)c1Cl`, the midpoint of the response in test [1], the EC50, lay at 6.4 µM. The compound further returned an IC50 in test [2] of more than 50 µM.
Turning to `C=C(CC)C(=O)c1ccc(OCC(=O)Nc2ccc(Cc3ccc(N4C(=O)C5C6C=CC(C6)C5C4=O)cc3)cc2)c(Cl)c1Cl` (centres undefined), a half-maximal response in test [1] (EC50) required 1.8 µM. In test [2], this compound displayed an IC50 of 2.93 µM.
`C=C(CC)C(=O)c1ccc(OCC(=O)Nc2ccc3cc(C(=O)O)ccc3c2)c(Cl)c1Cl` gave an EC50 in test [1] of 3.7 µM. Moreover, the IC50 in test [2] worked out at 2.93 µM.
With `C=C(CC)C(=O)c1ccc(OCC(=O)Nc2ccc([C@]3(CC)CCC(=O)NC3=O)cc2)c(Cl)c1Cl`, the midpoint of the response in test [1], the EC50, lay at 2.8 µM. For the same compound, the IC50 in test [2] turned out to be 4.42 µM.
Compound `C=C(CC)C(=O)c1ccc(OCC(=O)NO)c(Cl)c1Cl` yielded an EC50 in test [1] of 4.5 µM. This compound also came in with a concentration for half-maximal inhibition (IC50) in test [2] of 9.89 µM.
In test [1], `C=C(CC)C(=O)c1ccc(OCC(=O)Nc2ccc(O)c([N+](=O)[O-])c2)c(Cl)c1Cl` yielded an EC50 of 7.4 µM. Besides, the IC50 in test [2] was found to be 4.23 µM.
In test [1], `C=C(CC)C(=O)c1ccc(OCC(=O)Nc2ccc3c(c2)C(O)N=NC3O)c(Cl)c1Cl` (centres undefined) gave an EC50 of 8.5 µM. In addition, the IC50 in test [2] worked out at 6.58 µM.
On to `C=C(CC)C(=O)c1ccc(OCC(=O)Nc2ccc3nc[nH]c3c2)c(Cl)c1Cl`, for which a half-maximal effect in test [1] (EC50) was put at 3.2 µM. For the same compound, in test [2], the IC50 stood at 3.62 µM.
`C=C(CC)C(=O)c1ccc(OCC(=O)Nc2cc(OC)c(OC)cc2C(=O)O)c(Cl)c1Cl` yielded a concentration for a half-maximal effect (EC50) in test [1] of 21.9 µM. The IC50 in test [2] was more than 50 µM.
In the case of `C=C(CC)C(=O)c1ccc(OCC(=O)NC2CCN(CC(=O)OC)CC2)c(Cl)c1Cl`, a half-maximal effect in test [1] (EC50) was put at 10.6 µM. In test [2], this compound gave an IC50 of more than 50 µM.
`C=C(CC)C(=O)c1ccc(OCC(=O)NCC(=O)O)c(Cl)c1Cl`: the EC50 in test [1] is more than 25 µM. The same compound yielded an IC50 in test [2] of more than 50 µM.
Compound `CCC(C)C(=O)c1ccc(OCC(=O)O)c(Cl)c1Cl` (centres undefined) had an EC50 in test [1] of more than 25 µM. Moreover, the IC50 in test [2] is more than 50 µM.
Compound `C=C(CC)C(=O)c1ccc(OCC(=O)O)c(Cl)c1Cl` [ETHACRYNIC ACID] came in with an EC50 in test [1] of 9.9 µM. This compound yielded an IC50 in test [2] of 32.7 µM.
